LMPTP block – LMPTP phosphatase inhibitors, primary screen, biochemical, fluorescence intensity, uHTS; Low molecular weight phosphotyrosine protein phosphatase (Homo sapiens), P24666; recombinant LMPTP-A, OMFP fluorogenic substrate; inhibition, % at 20 µM; hit rate 0.22% among 360,000; AID 651560, 2012;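 active = compounds that cut the enzyme signal by at least half of the control window in the single-dose screen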;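 note: plate controls were DMSO wells with enzyme plus substrate for no effect and substrate without enzyme for full effect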
Target sequence (P24666 whole entry, looked up): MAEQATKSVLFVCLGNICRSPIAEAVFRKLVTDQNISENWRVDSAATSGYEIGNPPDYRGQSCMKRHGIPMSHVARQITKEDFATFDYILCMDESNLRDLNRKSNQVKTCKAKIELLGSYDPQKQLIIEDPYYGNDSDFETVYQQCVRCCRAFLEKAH
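Assay system: LMPTP-A enzyme. Input: 0.625 nM LMPTP-A final. Probe or stimulus: 400 µM OMFP. Compound dosing: single 20 µM dose. Schedule: 50 min dark incubation at room temperature. Detection: fluorescence intensity of OMFP turnover product. Read-out: percent inhibition versus substrate-only and uninhibited controls. Benchmarks: no-enzyme low control, uninhibited high control.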
DNMT1 inh – human DNMT1 methyltransferase inhibitors, primary screen, biochemical, molecular beacon, fluorescence, HinP1I cleavage, uHTS | DNA (cytosine-5)-methyltransferase 1 (Homo sapiens), P26358 | inhibition (reported as % activation of signal), % at 10 µM | hit rate 0.83% among 360,000; in the data active = inhibition above about 50%
STEP block – STEP phosphatase inhibitors, primary screen, biochemical, fluorescence intensity, uHTS; recombinant STEP, OMFP fluorogenic substrate; AID 588621, 2011; hit rate 0.25% among 360,000; inhibition, % at 20 µM; Tyrosine-protein phosphatase non-receptor type 5 (Homo sapiens), P54829;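 active = inhibition at 20 µM, scaled per plate between control wells, above about 37%, limit read from the data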;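 note: 0% = DMSO with enzyme and substrate and 100% = substrate only without enzyme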
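System: STEP (striatal-enriched tyrosine phosphatase) enzyme, cell-free; medium: Bis-Tris pH 6.0 buffer with DTT, detergent; dosing: 20 µM, 1% DMSO; times: reaction 20 min, ambient temperature; detection: fluorescence, 480/540 nm; read-out basis: normalized % inhibition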
NadD block – inhibitors of S. aureus NadD, primary screen, biochemical, colorimetric, uHTS; Nicotinate-nucleotide adenylyltransferase NadD (Staphylococcus aureus N315); purified NadD enzyme, colorimetric absorbance read-out; inhibition, % at 20 µM; hit rate 0.78% among 360,000; AID 602399, 2012; in the data active = inhibition above about 26%
Scp1 inh – Scp-1 phosphatase inhibitors, primary screen, biochemical, colorimetric, uHTS. inhibition, % at 20 µM. hit rate 0.88% among 340,000. Carboxy-terminal domain RNA polymerase II polypeptide A small phosphatase 1 (Homo …. Recombinant Scp1, phosphopeptide, malachite green phosphate absorbance;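 active = inhibition above about 50% at 20 µM, limit read from the data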;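 note: plate controls were DMSO wells with enzyme for no effect and wells lacking enzyme for full effect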
Target sequence (Q9GZU7 76-261 limits assumed): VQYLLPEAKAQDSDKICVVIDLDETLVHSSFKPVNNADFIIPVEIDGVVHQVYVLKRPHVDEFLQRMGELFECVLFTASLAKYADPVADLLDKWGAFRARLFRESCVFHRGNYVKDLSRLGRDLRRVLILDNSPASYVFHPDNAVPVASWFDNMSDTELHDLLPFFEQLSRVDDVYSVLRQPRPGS
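Assay system: SCP-1 catalytic fragment, aa 76-261 | Buffer or medium: Tris acetate buffer pH 5.5 with MgCl2 and Tween-20 | Compound: One concentration, 20 µM, with 1.0% DMSO | Also added: Phospho 17-mer peptide substrate | Signal: Absorbance at 630 nm | Incubation: 45 min enzyme reaction at room temperature | Measure: % inhibition of SCP-1 phosphate liberation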
SUMO1 PPI mod – modulators of SUMO1 protein-protein interactions, primary screen, biochemical, uHTS; Small ubiquitin-related modifier 1 (Homo sapiens), P63165; SUMO1 binding to a labelled peptide, TR-FRET, 1 h; inhibition, % at 20 µM; hit rate 0.33% among 360,000; AID 602429, 2012; in the data active = inhibition above about 37%
Target sequence (P63165 whole entry, looked up): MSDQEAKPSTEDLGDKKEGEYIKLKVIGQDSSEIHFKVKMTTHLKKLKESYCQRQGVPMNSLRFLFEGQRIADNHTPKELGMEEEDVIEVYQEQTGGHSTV
Scp1 confirm – Scp-1 phosphatase inhibitors, retest, confirmation, biochemical, colorimetric, single concentration | inhibition, % at 20 µM | shares compounds with Scp1 inh | hit rate 61% among 2,500 | AID 540281, 2011 | recombinant SCP-1 catalytic domain, phosphate release, malachite green absorbance;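 note: plate controls were DMSO with enzyme for no effect and buffer wells lacking enzyme for full effect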
MG interference – colorimetric readout interference by compounds, confirmation, artefact control for Scp-1 inhibitor project, biochemical, single concentration; shares compounds with Scp1 inh; Colorimetric interference counterscreen, malachite green absorbance 630 nm; apparent inhibition (interference), % at 20 µM; 2,500 tested, under 10 active;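 note: compounds added after enzyme reaction finished so only phosphate colour detection is probed; plate controls were DMSO wells with completed Scp-1 reaction for no effect and substrate wells lacking enzyme for full effect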
Scp-1 Tm shift – Scp-1 binding by thermal shift, confirmation, orthogonal assay for Scp-1 inhibitor project, biophysical, differential scanning fluorimetry; shares compounds with Scp1 inh; Recombinant SCP1, Sypro Orange thermal shift Tm; thermal shift relative to vanadate control, % at 40 µM; hit rate 25% among 1,500;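 active = substances whose mean melting-temperature shift, as a percentage of the reference inhibitor's shift, reaches about 5.3%, limit read from the data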;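 note: 0% = Tm of DMSO wells and 100% = Tm with sodium orthovanadate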
DNMT1 inh conf – DNMT1 methyltransferase inhibitor retest, confirmation, biochemical, molecular beacon, fluorescence, single concentration | shares compounds with DNMT1 inh | DNMT1 molecular beacon HinP1I cleavage | inhibition, % at 10 µM | hit rate 8% among 2,300 | AID 602385, 2012;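 active = average inhibition of at least 30% in the single-concentration confirmation test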
DNMT1 interf – counter-screen for DNMT1 inhibitors: spectral interference; shares compounds with DNMT1 inh; DNMT1 molecular beacon spectral interference counterscreen, fluorescence 485/520; activation (fluorescence interference), % at 10 µM; hit rate 1% among 2,300;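 active = activation of at least 30% at 10 µM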;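 note: DNMT1 catalytic domain with a HinP1I cleavage step and a FAM/dabcyl DNA beacon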
STEP inh conf – STEP phosphatase inhibitor hit confirmation, biochemical, fluorescence intensity, single concentration; shares compounds with STEP block; recombinant STEP, OMFP fluorogenic substrate; inhibition, % at 20 µM; hit rate 32% among 520; AID 623866, 2012; call rule not given here;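 note: 0% = enzyme with substrate plus DMSO and 100% = substrate without enzyme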
* marks the source's active call; other numbers are inactive results; . = not tested or not shown. An excerpt weighted towards active compounds, which were near 2.3% of everything screened.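 Rule for the calls, unless noted: active = inhibition of at least 30% at 20 µM; inactive = the rest.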

SMILES	LMPTP block	DNMT1 inh	STEP block	NadD block	Scp1 inh	SUMO1 PPI mod	Scp1 confirm	MG interference	Scp-1 Tm shift	STEP inh conf	others
CCCCOc1ccc(C2/C(=C(/O)c3ccc4c(c3)CC(C)O4)C(=O)C(=O)N2CCCN2CCOCC2)cc1OC (configuration not stated)	-0.4	-2.5	2.4	11.9	-2.4	-6.6	.	.	.	.
CCCCC(=O)Nc1ccc(C(=O)NNC(=O)c2ccc(C)c(Br)c2)cc1	78.2*	81.2*	73.6*	5.7	101.6*	26.4	70.6*	-26.9	-12.4	40.2*	DNMT1 inh conf=4.5;DNMT1 interf=0.4
N#Cc1c(NC(=O)c2ccco2)sc2c1CCC2	23.7	54.2*	21.9	-4.5	62.6*	16.5	56.3*	-14.7	-0.9	.	DNMT1 inh conf=3.6;DNMT1 interf=0.0
NC(=O)c1cc2ccccc2o/c1=N\NC(=O)c1ccccc1O	75.3*	1.6	99.0*	7.1	102.8*	-2.9	79.5*	-3.0	-11.7	89.9*
C#CCOCCOCCOCCNc1nc(N2CCN(C(=O)CCCCCCCCCCNC(=O)Cn3cc(CCCCCN)nn3)CC2)nc(N2CCN(C(=O)CCCCCCCCCCNC(=O)Cn3cc(C[C@@H](C)O)nn3)CC2)n1	6.4	-50.8	-0.2	16.6	22.7	-29.4	.	.	.	.
O=C(CCc1ccccc1)NNC(=O)c1ccc(NC(=O)c2ccccc2)cc1	60.7*	28.9	41.7*	4.9	57.3*	0.1	73.9*	-13.6	-15.6	95.4*
Cn1c2ccccc2c(=O)c2c(=O)n(C3CCCCCC3)c(C3CCCCC3)nc21	11.6	67.7*	60.0*	16.6	96.9*	-6.6	18.0	6.1	.	7.4	DNMT1 inh conf=0.5;DNMT1 interf=-5.1
Cc1ccc(NC(=O)CN2C(=O)S/C(=C\c3cccn3-c3cccc(C(=O)O)c3)C2=O)cc1C	45.8	30.5	41.5*	12.8	78.7*	-4.3	80.2*	-7.1	11.3*	3.0
CCNC(=S)Nc1cc(-c2ccc(Cl)cc2)[nH]n1	0.3	-1.5	1.5	3.5	5.4	3.9	.	.	.	.
CN(Cc1ccccc1)C(=O)c1ccc(NC(=O)C2CCCN(C(=O)OC(C)(C)C)C2)cc1 (configuration not stated)	0.3	-5.1	-0.6	-0.6	-2.3	-2.7	.	.	.	.
O=C(/C=C/c1cccc([N+](=O)[O-])c1)Nc1ccc(NC(=O)c2cccs2)cc1	56.2*	43.7	45.3*	14.2	74.5*	0.5	73.9*	-9.5	15.5*	18.0
CC(C)OCCCNC(=O)C1CCN(S(=O)(=O)N2CCCCC2)CC1	-0.9	-0.9	1.7	0.3	0.5	0.3	.	.	.	.

Screening results as filed in PubChem.
